# Source: PubChem
# An excerpt weighted towards active compounds, which were near 1.6% of everything screened.
# Wee1 stabilizer: Wee1 degradation inhibitors, primary screen, cell-based, HeLa, Wee1K328M-luciferase, luminescence; Wee1-like protein kinase (Homo sapiens), P30291; 220,000 compounds, 1.2% hits; HeLa Luc-Wee1K328M stability; 100% = proteasome inhibitor MG132 effect; reporter increase, % at 5 µM; AID 1321, 2008;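 active = activation above the mean of all tested compounds plus 3 SD, set per screening run, cut at about 8.8% in these data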;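 note: cells exposed to compound for 20 h before luminescence read; 0% = DMSO alone and 100% = MG132 at 30 µM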
# Mdm2 ligase inh: MDM2-luciferase reporter signal enhancers, primary screen, MDM2 E3 ligase inhibitor project, cell-based, luminescence, 1536-well; signal enhancement, % at 5 µM; 210,000 compounds, 0.11% hits; AID 1230, 2008; cell-based MDM2 ubiquitination luciferase reporter, 2 h; 0 = plate control, 100 = twice control, blank-subtracted;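 active = signal enhancement of 30% or more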;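 note: luminescence tracks abundance of the self-degrading MDM2-luciferase fusion protein; higher signal means inhibition of MDM2 E3 ligase activity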
# Target sequence (Q00987 whole entry, looked up, the tested form may be a part): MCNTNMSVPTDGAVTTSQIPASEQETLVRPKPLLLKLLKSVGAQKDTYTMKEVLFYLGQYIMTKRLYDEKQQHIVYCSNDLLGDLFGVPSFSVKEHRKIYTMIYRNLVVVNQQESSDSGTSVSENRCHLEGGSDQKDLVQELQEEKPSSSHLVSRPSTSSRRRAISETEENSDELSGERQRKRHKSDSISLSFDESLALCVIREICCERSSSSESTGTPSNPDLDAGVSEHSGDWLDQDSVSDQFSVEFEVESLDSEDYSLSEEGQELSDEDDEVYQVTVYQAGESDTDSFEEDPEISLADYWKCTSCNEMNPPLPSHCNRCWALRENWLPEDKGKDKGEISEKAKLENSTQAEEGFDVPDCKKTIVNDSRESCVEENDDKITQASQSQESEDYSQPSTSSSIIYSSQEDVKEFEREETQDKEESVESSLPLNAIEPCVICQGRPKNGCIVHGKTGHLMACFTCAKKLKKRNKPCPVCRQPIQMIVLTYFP
#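 Material: Stable MDM2–luciferase fusion reporter cells | Amount: 2000 cells seeded into each well | Dosing: One concentration, 5 µM, with 0.2% DMSO | Incubation: 4 h cell settling then 2 h compound exposure, 37 °C | Measured by: Luciferase luminescence | Read-out basis: % enhancement relative to plate controls after blank subtraction | Benchmarks: Control and blank well means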
# Pf gametocyte: late stage P. falciparum gametocyte viability inhibitors, primary screen, ATP luminescence, HTS | P. falciparum stage V gametocytes, 24 h | inhibition, % at 10.9 µM | 150,000 compounds, 0.065% hits | AID 743093, 2013;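 active = inhibition above the mean plus 3 SD of compounds within the control limits, set per campaign, cut at about 38% in these data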;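 note: 0% = DMSO wells and 100% = medium only without gametocytes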
# TNF necrop inh: inhibitors of TNF-alpha triggered necroptosis, primary screen, cell-based, Jurkat FADD-/-, single concentration; Jurkat FADD-/- TNF necroptosis rescue, ATP luminescence, 24 h; 0 = TNF only, 100 = no-TNF cells; activation (protection from cell death), % at 10 µM; 220,000 compounds, 0.068% hits; AID 463075, 2010;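 active = activation, meaning protection from cell death, of at least 50% relative to plate controls; inactive = activation below 50%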;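 note: necroptosis triggered by 40 ng/mL TNF-alpha added together with compound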
# zVAD death inh: inhibitors of zVAD-triggered necroptosis, primary screen, L929 cells | L929 zVAD necroptosis rescue, ATP luminescence, 24 h; with zVAD 60 µM | viability rescue, % at 10 µM | 220,000 compounds, 0.38% hits | AID 1377, 2008;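 active = activation, scaled between plate controls, above about 75%, limit read from the data; inactive = activation under that limit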;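 note: 0% = zVAD with DMSO and 100% = DMSO alone without zVAD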
# Starred values were filed as active, the others as inactive; . = no result shown.
SMILES,Wee1 stabilizer,Mdm2 ligase inh,Pf gametocyte,TNF necrop inh,zVAD death inh
Cc1nnc(NC(=O)c2cc3n(n2)C(C(F)(F)F)CC(C2CC2)N3)s1 (centres undefined),1,-2,.,-3,0
CCS(=O)(=O)c1ccc(O)c(NC(=O)/C=C/c2ccccc2)c1,9,2,-8,1,4
Cc1onc(-c2c(F)cccc2Cl)c1C(=O)N1CCc2ccccc2C1,-1,-8,.,-3,0
C/C(=N/NC(=O)CNC(=O)c1cccc(F)c1)c1ccc2c(c1)CCCC2,2,-6,-11,0,1
O=S(=O)(Nc1ccc(S(=O)(=O)Nc2ccccc2)cc1)c1ccccc1,9.2*,3,4,0,1
Cc1cccc(NC(=S)N2CCCCC2c2cccnc2)c1C (centres undefined),-2,-10,-9,0,0
CC(=O)c1ccc(N2C(=O)C3C(C2=O)C(C(=O)c2ccc(Cl)cc2)N2CCCC32)cc1 (centres undefined),11*,-25,6,-10,0
COC(=O)Cn1c(=O)sc2ccccc21,10*,-9,.,0,0
CCN(CC)S(=O)(=O)c1cc(C(=O)Nc2ccncc2)ccc1Cl,2,-8,.,-13,0
Clc1cccc(Cl)c1Cn1ccc(C2CC2)n1,-2,-3,4,97*,2
COc1ccc(-c2nc(C#N)c(NCCCN(C)C)o2)cc1OC,-1,-6,.,0,1
Cc1ccc(C)c(N2CCN(C(=O)Cc3ccc(-n4c(=O)[nH]c5ccsc5c4=O)cc3)CC2)c1,5,-13,39*,1,1
Oc1ccc(/C=N/Nc2nc(-c3ccc(Cl)cc3)cc(C(F)(F)F)n2)cc1,10*,-7,.,-2,2
CCOC(=O)Nc1nnc(-c2ccccc2OC)s1,0,-14,18,0,0
FC(F)(F)c1nc2nncn2c2c1CCCCC2,0,1,13,-2,0
CCCNC(=O)c1noc2c1CCc1cc(OC)ccc1-2,10*,-26,0,0,1
CCN(CC)CC(=O)Nc1ccc2c(c1)Nc1ccccc1CC2,4,-15,-7,-2,84*
O=C(NCCCc1ccccc1)c1ccc(Br)o1,1,-9,-12,0,-1
CC1CCN(S(=O)(=O)c2ccc(N=NC3=C(O)CC(C)(C)CC3=O)cc2)CC1,1,7,44*,2,0
CCNc1nc(N)nc(Oc2ccc(OCCOc3ccc(Cl)cc3Cl)nn2)n1,-2,-5,.,-2,0
O=C(N/N=C/c1ccc[nH]1)c1cccc([N+](=O)[O-])c1,-3,-14,9,0,2
S=C(Nc1ccccc1)N1CCN(C/C=C/c2ccccc2)CC1,10*,14,-3,1,5
COc1ccc(C)cc1NC(=O)C(OC(=O)CNC(=O)c1cc(C)cc(C)c1)c1ccccc1 (centres undefined),2,67*,-18,0,1
O=C(COc1ccc(Oc2ccccc2)cc1)NCc1cn2ccccc2n1,10*,7,7,-9,-2
CC(C)(/C=N/O)/[N+]([O-])=C/c1ccccc1,1,-11,-1,1,0
SMILES,Wee1 stabilizer,Mdm2 ligase inh,Pf gametocyte,TNF necrop inh,zVAD death inh
O=C(NNC(=S)NC1CCCCC1)c1cccc(S(=O)(=O)Nc2ccccc2Cl)c1,-4,-7,-3,1,1
NC(=O)c1ccsc1NC(=O)CSc1ccccc1F,3,-24,-5,-2,0
CCOC(=O)c1nnn(-c2nonc2N)c1-c1ccc(Br)cc1,9.5*,-3,-3,-1,-1
O=C(COc1ccccc1)Nc1nccs1,9.6*,-28,-18,0,1
COc1ccc(N2CCN(c3oc(COc4ccccc4Cl)nc3C#N)CC2)cc1,9.6*,-14,11,3,2
Nc1nc(Nc2ccccc2)nc(N2CCOCC2)c1[N+](=O)[O-],-2,-11,.,1,5
CN(C)/C=C(/C(=O)c1ccc(Cl)cc1Cl)S(=O)(=O)c1ccccc1,9.6*,-10,4,-1,1
Oc1c(Br)cc(Br)cc1/C=N/N1CCN(Cc2ccccc2)CC1,2,-11,-7,2,0
COC(=O)c1ccccc1NC(=O)N1CCN(C/C=C/c2ccccc2)CC1,10*,-12,4,0,0
O=C(N/N=C\c1ccc(S(=O)(=O)O)o1)c1ccc2c(c1)OCO2,.,.,5,.,.
CCN(CC)c1ccc(/C=N/NC(=O)c2ccccn2)cc1,9.5*,-39,-11,-9,2
O=C(COc1ccccc1F)N/N=C1\CCCc2ccccc21,11*,-8,-53,1,1
CCOC(=O)C1(Nc2nccs2)Sc2ccccc2NC1=O (centres undefined),-1,-19,.,-8,1
COc1ccc(Cn2nnnc2C(c2cc3cccc(C)c3[nH]c2=O)N2CCOCC2)cc1 (centres undefined),-3,-4,.,-2,0
NC(=O)c1ccccc1NC(=O)NC1CCCCC1,11*,.,.,-2,0
CC(=O)c1ccc(OCC(O)Cn2nnc3ccccc32)cc1 (centres undefined),0,36*,18,-1,-1
CCCCC(=O)/C=C/n1c(=S)oc2ccccc21,-2,69*,1,-8,2
O=C1c2ccccc2C(=O)C1c1nccc2ccccc12,10*,-73,.,-2,39
CN(CCNC(=O)CN1C(=O)CSc2ccc(S(=O)(=O)N3CCCC3)cc21)Cc1ccccc1,10*,-7,5,2,-1
Cc1cc(NC(=O)c2ccc(S(=O)(=O)N(C)CC3CCCO3)cc2)no1 (centres undefined),0,-25,6,0,3
CCn1c2ccccc2c2cc(N=C3SC(CC(=O)Nc4ccccc4)C(=O)N3C)ccc21 (centres undefined),17*,6,17,0,1
Cn1c(COc2cccc3ccccc23)nnc1SCC(=O)OC1CCCCC1,9.5*,.,19,0,-1
Cc1cc(-c2n[nH]c(=S)n2CC(C)C)cs1,11*,-18,0,1,1
O=C(O)c1ccc(NC(=S)NC2CCCCC2)cc1,9.6*,0,14,2,0
CNS(=O)(=O)c1cccc(C(=O)Nc2cccnc2)c1,11*,-15,-13,1,1
CC1=NN(c2cccc(C(=O)O)c2)C(=O)/C1=C\C=C\c1ccco1,1,36*,-5,-6,-1
